{"source": "ChEMBL document CHEMBL1759837", "about": "“Studies on chemical modification and biology of a natural product, gambogic acid (III): determination of the essential pharmacophore for biological activity” (Eur J Med Chem, 2011)", "key": {"Mus musculus [1]": {"test_system": "Mus musculus", "experiment": "Toxicity in Kunming mouse xenografted with human HepG2 cells assessed as irritation on vein vascular at 12.5 to 50 mg/kg, iv administered 24 hrs after tumor implantation one dose per two day for total of four treatment measured after 24 hrs last postdose", "assay_type": "organism-based", "set-up": "dose 12.5-50 mg/kg, route intravenous", "conditions": "in vivo"}, "Mus musculus [2]": {"test_system": "Mus musculus", "experiment": "Toxicity in Kunming mouse xenografted with human HepG2 cells assessed as change in body weight at 25 mg/kg, iv administered 24 hrs after tumor implantation one dose per two day for total of four treatment measured after 24 hrs last postdose (reference value: 20.20 +/- 1.14 g)", "assay_type": "organism-based", "set-up": "dose 25 mg/kg, route intravenous", "conditions": "in vivo"}, "HepG2 [3]": {"test_system": "HepG2", "experiment": "Induction of apoptosis in human HepG2 cells assessed as viable cells at 1 uM after 24 hrs using annexin V-propidium iodide staining by flow cytometry (reference value: 93.2%)", "assay_type": "functional", "conditions": "HepG2, 24 h, read-out: Activity"}, "HepG2 [4]": {"test_system": "HepG2", "experiment": "Induction of apoptosis in human HepG2 cells assessed as activation of caspase 3 at 1 to 4 uM after 24 hrs by colorimetric assay relative to control", "assay_type": "functional", "how_it_was_run": "(§1)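 Kit colorimetric caspase-3 test. HepG2 cells treated at 1, 2 or 4 µM for 24 h at 37 °C, then lysed on ice 20 min and centrifuged. Supernatant containing 200 µg total protein incubated with Ac-DEVD-pNA 4 h at 37 °C; absorbance read at 405 nm. Fold activity = OD treated / OD control; mean ± SD, t-test.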"}, "BGC-823": {"test_system": "BGC-823", "experiment": "Antiproliferative activity against human BGC823 cells after 24 hrs by MTT assay", "assay_type": "functional, cell-based", "conditions": "BGC-823, 24 h", "how_it_was_run": "(§2)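 Cells grown at 37 °C in humidified 5% CO2 with benzylpenicillin and streptomycin. Compounds came from 0.01 mol/L DMSO stocks and were tested at eight two-fold dilutions in triplicate, with medium-only controls, for 24 h. MTT absorbance was read at 570 nm. Survival = A_treatment/A_control × 100. IC50 is the concentration giving 50% viability inhibition, as the mean of two separate experiments.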"}, "HepG2 [5]": {"test_system": "HepG2", "experiment": "Induction of apoptosis in human HepG2 cells assessed as late apoptotic cells at 4 uM after 24 hrs using annexin V-propidium iodide staining by flow cytometry (reference value: 3.4%)", "assay_type": "functional"}, "HepG2 [6]": {"test_system": "HepG2", "experiment": "Induction of apoptosis in human HepG2 cells assessed as cell membrane blebbing and shrinkage at 4 uM after 24 hrs using by inverted light microscopy", "assay_type": "functional, cell-based", "how_it_was_run": "(§3)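 HepG2 cells seeded at 1 × 10⁵ cells/well and treated 24 h at 1, 2 or 4 µM. Living cells first viewed under inverted light microscope (×200). Cells then fixed 20 min in 4% paraformaldehyde, stained 10 min with DAPI (1 mg/ml) and examined by fluorescence microscopy (×400, 340 nm excitation) for nuclear changes and apoptotic bodies.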"}, "HepG2 [7]": {"test_system": "HepG2", "experiment": "Induction of apoptosis in human HepG2 cells assessed as viable cells at 2 uM after 24 hrs using annexin V-propidium iodide staining by flow cytometry (reference value: 93.2%)", "assay_type": "functional", "conditions": "HepG2, 24 h, read-out: Activity"}, "HepG2 [8]": {"test_system": "HepG2", "experiment": "Induction of apoptosis in human HepG2 cells assessed as effect on bax protein expression at 2 uM after 24 hrs by Western blot analysis", "assay_type": "functional, cell-based", "how_it_was_run": "(§4)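 HepG2 cells treated 24 h at 1, 2 or 4 µM. Lysed in Tris-Cl pH 6.8 buffer containing SDS, glycerol, β-mercaptoethanol, PMSF and aprotinin; cleared at 12 000 × g, 15 min, 4 °C. Protein measured by BCA. Samples run on 15% SDS-PAGE, transferred to PVDF, probed overnight at 4 °C with primary antibodies against bcl-2, bax and pro-caspase-3, then IRDye 800 secondary 1 h at 37 °C.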"}, "HepG2 [9]": {"test_system": "HepG2", "experiment": "Induction of apoptosis in human HepG2 cells assessed as bright condensed chromatin in nuclei at 1 uM after 24 hrs by fluorescence microscopy"}, "HepG2 [10]": {"test_system": "HepG2", "experiment": "Induction of apoptosis in human HepG2 cells assessed as pre-necrotic cells at 4 uM after 24 hrs using annexin V-propidium iodide staining by flow cytometry (reference value: 0.5%)", "assay_type": "functional"}, "HepG2 [11]": {"test_system": "HepG2", "experiment": "Cell cycle arrest in human HepG2 cells assessed as accumulation at G2/M phase at 2 uM after 24 hrs using propidium iodide by Flow cytometry", "assay_type": "functional, cell-based", "how_it_was_run": "(§5)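 HepG2 cells synchronised by 24 h serum starvation, then treated 24 h at 1, 2 or 4 µM. Cells fixed overnight in 70% ethanol at 4 °C and stained 15 min at 37 °C in the dark with hypotonic PI solution (0.1% sodium citrate, 0.1% Triton X-100, 0.05 mg/ml PI, 0.01 mg/ml RNase). DNA content measured by flow cytometry.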"}, "HepG2 [12]": {"test_system": "HepG2", "experiment": "Induction of apoptosis in human HepG2 cells assessed as cell distortion at 4 uM after 24 hrs using by inverted light microscopy", "assay_type": "functional, cell-based", "how_it_was_run": "as §3"}, "HepG2 [13]": {"test_system": "HepG2", "experiment": "Induction of apoptosis in human HepG2 cells assessed as induction of cell integrity at 1 uM after 24 hrs by light microscopy", "assay_type": "functional, cell-based", "how_it_was_run": "as §3"}, "HepG2 [14]": {"test_system": "HepG2", "experiment": "Induction of apoptosis in human HepG2 cells assessed as nuclear condensation at 1 to 4 uM after 24 hrs using DAPI staining by fluorescent microscopy", "assay_type": "functional, cell-based", "how_it_was_run": "as §3"}, "HepG2 [15]": {"test_system": "HepG2", "experiment": "Induction of apoptosis in human HepG2 cells assessed as activation of caspase 3 after 24 hrs by colorimetric assay", "assay_type": "functional, cell-based", "how_it_was_run": "as §1"}, "HepG2 [16]": {"test_system": "HepG2", "experiment": "Antiproliferative activity against human HepG2 cells after 24 hrs by MTT assay", "assay_type": "functional, cell-based", "conditions": "HepG2, 24 h", "how_it_was_run": "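Tetrazolium MTT viability test; cells exposed to compound 24 h, absorbance read at 570 nm. Survival ratio = A treated / A control × 100%; IC50 is the concentration giving 50% loss of viability. Eight concentrations in two-fold dilutions, triplicate wells, mean of two separate experiments. Compounds dissolved in DMSO (0.01 mol/L stock); control wells received medium only.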"}, "[17]": {"test_system": "Heps hepatoma (Mus musculus)", "experiment": "Antitumor activity against murine Heps hepatoma cells transplanted in iv dosed Kunming mouse assessed as tumor growth inhibition administered 24 hrs after tumor implantation one dose per two day for total of four treatment measured after 24 hrs last postdose"}, "HepG2 [18]": {"test_system": "HepG2", "experiment": "Induction of apoptosis in human HepG2 cells assessed as large proportion of cell became round in shape at 4 uM after 24 hrs […] by inverted light microscopy", "assay_type": "functional, cell-based", "how_it_was_run": "as §3"}, "HepG2 [19]": {"test_system": "HepG2", "experiment": "Induction of apoptosis in human HepG2 cells assessed as early apoptotic cells at 1 uM after 24 hrs using annexin V-propidium iodide staining by flow cytometry (reference value: 3%)", "assay_type": "functional"}, "HepG2 [20]": {"test_system": "HepG2", "experiment": "Induction of apoptosis in human HepG2 cells assessed as effect on bax protein expression at 4 uM after 24 hrs by Western blot analysis", "assay_type": "functional, cell-based", "how_it_was_run": "as §4"}, "HepG2 [21]": {"test_system": "HepG2", "experiment": "Induction of apoptosis in human HepG2 cells assessed as late apoptotic cells at 1 uM after 24 hrs using annexin V-propidium iodide staining by flow cytometry (reference value: 3.4%)", "assay_type": "functional"}, "HepG2 [22]": {"test_system": "HepG2", "experiment": "Induction of apoptosis in human HepG2 cells assessed as pre-necrotic cells at 2 uM after 24 hrs using annexin V-propidium iodide staining by flow cytometry (reference value: 0.5%)", "assay_type": "functional"}, "HepG2 [23]": {"test_system": "HepG2", "experiment": "Induction of apoptosis in human HepG2 cells assessed as decrease in bcl-2 expression at 4 uM after 24 hrs by Western blot analysis", "assay_type": "functional, cell-based", "how_it_was_run": "as §4"}, "HepG2 [24]": {"test_system": "HepG2", "experiment": "Cell cycle arrest in human HepG2 cells assessed as accumulation at G2/M phase at 4 uM after 24 hrs using propidium iodide by Flow cytometry", "assay_type": "functional, cell-based", "how_it_was_run": "as §5"}, "MCF7": {"test_system": "MCF7", "experiment": "Antiproliferative activity against human MCF7 cells after 24 hrs by MTT assay", "assay_type": "functional, cell-based", "conditions": "MCF7, 24 h", "how_it_was_run": "as §2"}}, "note": "pIC50: −log10 of the molar value. Activity calls are given as the source filed them. The calls are words filed in the database; no cut-off is given here."}
{"smiles": "CC(C)=CCC12OC(C)(C)C3CC(C=C4C(=O)c5c(O)cccc5OC431)C2=O", "note": "(stereo unspecified)", "values": [{"measurement": "Activity", "setting": "Mus musculus [1]", "value": "Non-toxic"}, {"measurement": "Activity", "setting": "Mus musculus [2]", "value": 29.4, "unit": "g"}, {"measurement": "viability at 1 µM", "setting": "HepG2 [3]", "value": 86.3, "unit": "%"}, {"measurement": "fold change (FC)", "setting": "HepG2 [4]", "value": 3}, {"measurement": "pIC50", "setting": "BGC-823", "value": 5.44}, {"measurement": "Activity", "setting": "HepG2 [5]", "value": 7.4, "unit": "%"}, {"measurement": "Activity", "setting": "HepG2 [6]", "value": "Active"}, {"measurement": "viability at 2 µM", "setting": "HepG2 [7]", "value": 71.9, "unit": "%"}, {"measurement": "Activity", "setting": "HepG2 [8]", "value": "inactive"}, {"measurement": "Activity", "setting": "HepG2 [9]", "value": "Active"}, {"measurement": "Activity", "setting": "HepG2 [10]", "value": 1.1, "unit": "%"}, {"measurement": "Activity", "setting": "HepG2 [11]", "value": "Active"}, {"measurement": "Activity", "setting": "HepG2 [12]", "value": "Active"}, {"measurement": "Activity", "setting": "HepG2 [13]", "value": "Active"}, {"measurement": "Activity", "setting": "HepG2 [14]", "value": "Active"}, {"measurement": "Activity", "setting": "HepG2 [15]", "value": "Dose-dependent effect"}, {"measurement": "pIC50", "setting": "HepG2 [16]", "value": 5.63}, {"measurement": "inhibition", "setting": "[17]", "value": "Dose-dependent effect"}, {"measurement": "Activity", "setting": "HepG2 [18]", "value": "Active"}, {"measurement": "Activity", "setting": "HepG2 [19]", "value": 8.1, "unit": "%"}, {"measurement": "Activity", "setting": "HepG2 [20]", "value": "inactive"}, {"measurement": "Activity", "setting": "HepG2 [21]", "value": 4.8, "unit": "%"}, {"measurement": "Activity", "setting": "HepG2 [22]", "value": 1.1, "unit": "%"}, {"measurement": "Activity", "setting": "HepG2 [23]", "value": "Active"}, {"measurement": "Activity", "setting": "HepG2 [24]", "value": "Active"}, {"measurement": "pIC50", "setting": "MCF7", "value": 5.04}]}
